The source of these data is ChEMBL document CHEMBL5653623 (J Pharmacol Exp Ther, 2015).

Data set [1] in a line: Unbound fraction in C57Bl/6 mouse brain. Type of data set: ADME, tissue-based. An outline of the steps: (§1)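 Plasma and brain binding were determined by equilibrium dialysis at 1 μM.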
Data set [2] can be described thus: MRT in C57Bl/6 mouse at 10 mg/kg, po measured after 480 mins by LC-MS/MS analysis. The data set is classed as ADME, organism-based. Conditions: in vivo. Put shortly:
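Male C57Bl/6 mice (20-25 g) given a single IV dose (2 mg/kg) or oral dose (10 mg/kg). Blood was sampled at 5, 15, 30, 60, 120, 240, 360 and 480 min and plasma prepared by centrifugation. Plasma drug levels were measured by LC/MS/MS. Values are mean (CV%), N=3.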

The nature of data set [3]: Inhibition of adenosine transporter (unknown origin). Details: species or system Homo sapiens. Put shortly: (§2)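 Radioligand binding selectivity screen was run at 10 μM, mean of three determinations. Where inhibition exceeded 50%, full concentration-displacement curves were run in triplicate and IC50 was obtained by nonlinear least-squares regression.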
Data set [4] deals with Mus musculus. Kind of data set: Effect on behavioral phenotype in 11 weeks old MitoPark mouse assessed as decreased rearing behavior at 30 mg/kg/day administered for 6 weeks and measured after 60 mins. Type of data set: functional, organism-based. An outline of the steps:
(§3)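 MitoPark mice, 5 weeks old, were allocated by baseline 60-min LMA to untreated diet or diet targeting 30 mg/kg/day (reformulated every 3 weeks). Wild-type littermates received vehicle diet. Body weight and food intake were recorded weekly. 60-min LMA (distance, rearing) was run at 8, 11, 14 and 17 weeks of age.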

Data set [5] is described as follows: Unbound fraction in C57Bl/6 mouse plasma. Type of data set: ADME, cell-free. Put shortly: as §1
The target of data set [6] is Leucine-rich repeat serine/threonine-protein kinase 2 (Mus musculus) (UniProt Q5S006). Nature of the data set: In vivo inhibition of LRRK2 in C57Bl/6 mouse brain assessed as total LRRK2 protein level at 3 to 120 mg/kg administered for 11 days and measured for 4 to 24 hrs by Western blotting analysis. Type of data set: functional, organism-based. Conditions: dose 3-120 mg/kg, time 11.0 day. Put shortly:
(§4)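 Male C57Bl/6 mice, singly housed on a reversed light cycle. Fed drug diet targeted to 3, 10, 30, 60 or 120 mg/kg/day (assuming 3 g/day intake), or untreated diet, for 11 days. Killed 4, 8 or 24 h after dark-cycle onset, n = 5 per group. Cortex immunoblotted for pSer935/total LRRK2 and total LRRK2/GAPDH. Total LRRK2 detected with MJFF2 antibody.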
On the technique in general: In western blotting, separated proteins are transferred to a membrane and probed.

The test system of data set [7] is Mus musculus. Kind of data set: Effect on histological changes in 20 weeks old MitoPark mouse lung assessed as slight enlargement of alveolar epithelial cells at 30 mg/kg/day administered for 15 weeks by hematoxylin and eosin staining based microscopic analysis. Type of data set: functional, organism-based. Put shortly: (§5)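 MitoPark mice were fed diet targeting 30 mg/kg/day or vehicle for 15 weeks and euthanized at 20 weeks of age (n=5/group). Kidney and lung were fixed in 10% neutral buffered formalin, paraffin-embedded, sectioned at 5 µm, H&E-stained and examined microscopically.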

The target of data set [8] is T1, Peroxisome proliferator-activated receptor gamma (Homo sapiens, UniProt P37231).
T1 sequence (P37231 whole entry): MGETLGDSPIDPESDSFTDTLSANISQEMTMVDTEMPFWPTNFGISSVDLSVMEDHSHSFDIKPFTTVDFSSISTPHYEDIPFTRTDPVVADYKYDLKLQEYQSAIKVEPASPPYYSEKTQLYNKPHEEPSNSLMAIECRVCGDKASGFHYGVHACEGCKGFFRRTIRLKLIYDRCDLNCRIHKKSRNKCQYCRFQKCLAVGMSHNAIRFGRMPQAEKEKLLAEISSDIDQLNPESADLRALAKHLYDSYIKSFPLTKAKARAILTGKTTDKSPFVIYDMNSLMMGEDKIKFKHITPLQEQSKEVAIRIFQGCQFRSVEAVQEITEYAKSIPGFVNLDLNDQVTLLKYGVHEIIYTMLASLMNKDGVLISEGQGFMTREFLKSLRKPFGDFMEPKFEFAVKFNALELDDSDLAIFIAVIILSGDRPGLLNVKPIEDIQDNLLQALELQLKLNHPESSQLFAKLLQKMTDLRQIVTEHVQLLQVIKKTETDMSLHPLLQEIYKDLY
Kind of data set: Inhibition of peroxisome proliferator-activated receptors gamma (unknown origin). An outline of the steps: as §2

Data set [9] addresses Leucine-rich repeat serine/threonine-protein kinase 2 (Mus musculus) (UniProt Q5S006). Kind of data set: In vivo inhibition of LRRK2 in 20 weeks old MitoPark mouse kidney assessed as reduction in total LRRK2 protein level at 30 mg/kg/day administered for 15 weeks by Western blotting analysis. Type of data set: functional, organism-based. An outline of the steps:
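MitoPark mice on drug-containing diet targeted to 30 mg/kg/day from 5 weeks of age, with the diet reformulated every 3 weeks to hold the target. Untreated-diet MitoPark and wild-type littermate controls. Killed by CO2 at 20 weeks of age. Lung and kidney taken from 5 mice per group for pSer935 and total LRRK2 immunoblots.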

In data set [10] the test system is Mus musculus. Nature of the data set: Effect on histological changes in 20 weeks old MitoPark mouse kidney assessed as accumulation of pigment in renal cortical tubules at 30 mg/kg/day administered for 15 weeks by hematoxylin and eosin staining based microscopic analysis. Type of data set: functional, organism-based. Put shortly:
as §5

The nature of data set [11]: Effect on spontaneous locomotor activity in C57Bl/6 mouse assessed as distance traveled administered for 11 days by truScan photo beam activity system analysis. Type of data set: toxicity. Conditions: in vivo, 264 h, time 11 day. Put shortly: (§6)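 Male C57Bl/6 mice, singly housed on a reversed 12 h light cycle, were fed diet formulated to give 3, 10, 30, 60 or 120 mg/kg/day (assumes 3 g/day intake) or untreated diet for 11 days. Body weight and food intake were monitored. Spontaneous locomotion and rearing were recorded over 60 min. On day 11, mice were euthanized 4, 8 or 24 h after dark onset and plasma and brain drug levels measured; n = 5 per group.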

Data set [12] has as its system Mus musculus. Nature of the data set: Effect on behavioral changes in 8 weeks old MitoPark mouse striatum assessed as dopamine level at 30 mg/kg/day administered for 3 weeks by HPLC analysis. Type of data set: functional. Put shortly: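 Striatum from MitoPark mice on diet targeting 30 mg/kg/day or vehicle diet (wild-type littermate controls) was homogenized by sonication in 0.1 M acid at 0.1 g/mL. Samples were held 60 min at 4 °C and centrifuged. Dopamine, DOPAC and HVA were measured by HPLC with electrochemical detection against a 3,4-DHBA internal standard and standard curves. Mean ± SEM.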

The test system of data set [13] is Mus musculus. Nature of the data set: Effect on histological changes in 20 weeks old MitoPark mouse kidney assessed as kidney darkening at 30 mg/kg/day administered for 15 weeks by hematoxylin and eosin staining based microscopic analysis. Type of data set: functional, organism-based. Put shortly: as §5
Data set [14] is described as follows: Unbound brain concentration in C57Bl/6 mouse administered for 11 days and measured after 24 hrs. Type of data set: ADME, tissue-based. Conditions: in vivo, 264 h, time 11 day. An outline of the steps: as §6
For data set [15], the system named is Mus musculus. Kind of data set: Effect on behavioral phenotype in 11 weeks old MitoPark mouse assessed as decreased locomotor activity at 30 mg/kg/day administered for 6 weeks and measured after 60 mins truScan photo beam activity system analysis. Type of data set: functional, organism-based. An outline of the steps: as §3
Data set [16] concerns Mus musculus. Nature of the data set: Effect on food intake in MitoPark mouse at 30 mg/kg administered for 15 weeks. The data set is classed as functional, organism-based. An outline of the steps: as §3
Data set [17] deals with Leucine-rich repeat serine/threonine-protein kinase 2 (Mus musculus) (UniProt Q5S006). Nature of the data set: In vivo inhibition of LRRK2 in C57Bl/6 mouse brain assessed as inhibition of pSer935 LRRK2 administered for 11 days and measured after 24 hrs by Western blotting analysis. The data set is classed as functional, organism-based. Conditions: dose 3-120 mg/kg, time 11.0 day. Put shortly: as §4

The source made the active and inactive calls. The rule behind the calls is not given here.

Sequence of Leucine-rich repeat serine/threonine-protein kinase 2 (Mus musculus) (Q5S006 whole entry): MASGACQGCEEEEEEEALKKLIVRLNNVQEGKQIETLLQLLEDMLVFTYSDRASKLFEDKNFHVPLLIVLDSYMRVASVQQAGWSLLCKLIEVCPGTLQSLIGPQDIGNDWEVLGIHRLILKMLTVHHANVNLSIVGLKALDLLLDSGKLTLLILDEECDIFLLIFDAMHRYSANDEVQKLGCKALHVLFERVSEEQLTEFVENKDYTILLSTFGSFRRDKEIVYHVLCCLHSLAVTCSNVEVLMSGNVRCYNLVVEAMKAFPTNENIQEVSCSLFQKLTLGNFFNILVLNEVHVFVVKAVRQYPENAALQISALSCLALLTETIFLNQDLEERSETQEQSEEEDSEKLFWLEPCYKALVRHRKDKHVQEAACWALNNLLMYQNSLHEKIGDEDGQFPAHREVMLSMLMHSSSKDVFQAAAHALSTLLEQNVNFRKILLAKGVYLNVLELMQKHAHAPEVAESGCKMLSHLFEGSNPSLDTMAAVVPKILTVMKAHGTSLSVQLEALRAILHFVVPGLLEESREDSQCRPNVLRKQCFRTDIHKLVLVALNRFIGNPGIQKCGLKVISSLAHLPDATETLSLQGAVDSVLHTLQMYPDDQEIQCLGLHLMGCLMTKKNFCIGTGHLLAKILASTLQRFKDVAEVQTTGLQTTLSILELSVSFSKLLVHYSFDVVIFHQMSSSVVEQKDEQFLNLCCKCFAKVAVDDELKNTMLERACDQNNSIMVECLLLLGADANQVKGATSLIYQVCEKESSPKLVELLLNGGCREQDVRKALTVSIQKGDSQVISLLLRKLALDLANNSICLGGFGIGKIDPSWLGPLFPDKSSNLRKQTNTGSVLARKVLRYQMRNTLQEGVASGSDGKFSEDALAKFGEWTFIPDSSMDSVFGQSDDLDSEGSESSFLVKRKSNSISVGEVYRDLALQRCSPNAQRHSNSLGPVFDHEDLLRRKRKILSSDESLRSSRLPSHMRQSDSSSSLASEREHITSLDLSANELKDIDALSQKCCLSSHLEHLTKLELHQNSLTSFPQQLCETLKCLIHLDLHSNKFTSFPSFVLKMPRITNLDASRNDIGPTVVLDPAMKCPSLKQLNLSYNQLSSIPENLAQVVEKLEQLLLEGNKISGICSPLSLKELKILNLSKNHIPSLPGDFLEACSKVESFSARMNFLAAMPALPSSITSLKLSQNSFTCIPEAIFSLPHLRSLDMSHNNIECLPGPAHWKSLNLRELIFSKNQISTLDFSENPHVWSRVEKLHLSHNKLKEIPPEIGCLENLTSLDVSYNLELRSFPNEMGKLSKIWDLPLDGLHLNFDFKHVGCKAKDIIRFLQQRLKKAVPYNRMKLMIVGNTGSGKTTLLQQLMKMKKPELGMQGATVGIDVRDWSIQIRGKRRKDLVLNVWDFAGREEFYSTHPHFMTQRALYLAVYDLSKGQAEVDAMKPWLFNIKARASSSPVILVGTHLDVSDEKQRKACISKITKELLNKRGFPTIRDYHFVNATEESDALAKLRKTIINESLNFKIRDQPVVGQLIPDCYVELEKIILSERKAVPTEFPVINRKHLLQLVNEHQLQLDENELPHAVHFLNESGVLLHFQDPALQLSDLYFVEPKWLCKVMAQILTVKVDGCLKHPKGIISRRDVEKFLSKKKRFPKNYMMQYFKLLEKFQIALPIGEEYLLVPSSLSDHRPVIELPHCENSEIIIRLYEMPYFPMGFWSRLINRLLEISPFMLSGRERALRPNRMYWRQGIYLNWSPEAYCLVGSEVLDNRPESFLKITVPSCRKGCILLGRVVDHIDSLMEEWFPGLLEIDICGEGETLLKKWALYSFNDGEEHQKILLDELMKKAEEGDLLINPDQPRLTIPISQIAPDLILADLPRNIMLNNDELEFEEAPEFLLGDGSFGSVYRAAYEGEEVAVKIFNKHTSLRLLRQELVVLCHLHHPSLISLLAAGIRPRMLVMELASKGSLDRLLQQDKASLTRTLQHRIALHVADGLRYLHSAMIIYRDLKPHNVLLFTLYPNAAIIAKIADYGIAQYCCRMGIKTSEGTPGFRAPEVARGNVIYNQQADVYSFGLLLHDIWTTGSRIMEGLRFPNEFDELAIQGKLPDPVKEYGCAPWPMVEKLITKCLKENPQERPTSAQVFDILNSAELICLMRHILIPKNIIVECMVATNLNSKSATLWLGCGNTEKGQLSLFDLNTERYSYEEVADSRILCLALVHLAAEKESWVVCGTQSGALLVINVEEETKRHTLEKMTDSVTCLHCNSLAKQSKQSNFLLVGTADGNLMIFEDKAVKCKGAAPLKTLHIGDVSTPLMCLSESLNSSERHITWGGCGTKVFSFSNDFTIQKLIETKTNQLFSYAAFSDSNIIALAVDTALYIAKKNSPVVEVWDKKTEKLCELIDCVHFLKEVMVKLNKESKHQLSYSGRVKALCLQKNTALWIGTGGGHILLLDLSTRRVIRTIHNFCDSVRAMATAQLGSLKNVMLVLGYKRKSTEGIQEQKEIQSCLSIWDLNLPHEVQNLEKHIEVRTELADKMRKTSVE

One may read the fraction unbound as the share of the substance not bound to proteins or other matrix. As a reminder, the MRT is a mean duration of stay, worked out from the concentration-time curve. What is called IC50 is the concentration that inhibits the measured activity by half. Read a high IC50 as a need for much substance. Turning to `C[C@@H]1CN(c2cc(-c3n[nH]c4ccc(OC5(C)CC5)cc34)ncn2)C[C@H](C)O1` [MLi-2], the fraction unbound in data set [1] worked out at 0.009; in data set [5] it was 0.008. In addition, the MRT in data set [2] is 11 h. Besides, the figures for the IC50 in data set [3] and in data set [8] were 9.7 µM and 6.5 µM, respectively. The outcome in [4], in [7] and in data set [15] was Active. For the same molecule, in data set [6], the inhibition result was “inactive”. The inhibition result in data set [9] is “Active”. In addition, the outcome in [10], in [13] and in data set [16] was inactive. Further, the Activity result in data set [11] is “Non-Toxic”; in data set [12] it was 1114 ng/g. For the same molecule, the “Drug uptake(free)” value in [14] was “Active”. Further, the inhibition entry in data set [17] is “Dose-Dependent Effect”.
